# Bioassay records as filed in PubChem.
# MEKK2 mut-MEK5: signal of MEK5 binding to mutant human MEKK2 PB1 domain; bead flow cytometry, Alexa488-MEK5 binding to MEKK2 mutant; percent response, % at 10 µM; 0.35% of 290,000 active; AID 1530; in the data active = percent response above about 24%, passing the limit was not always enough
# WT yeast gro inh: growth inhibition of WT yeast, mitochondrial fusion screen | inhibition, % at 10 µM | 2.1% of 190,000 active | mitochondrial fusion phenotypic screen, WT strain; in the data active = inhibition above about 58%; tested in S. cerevisiae
# ABCB1 block: inhibitors of human ABCB1 transporter, ABCG2 counter-screen; P08183; CCRF-Adr cells, JC-1 efflux, flow cytometry; inhibition, % at 6.6 µM; 0.067% of 190,000 active; in the data active = inhibition above about 40%;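 note: 0% = vehicle and 100% = reference inhibitor; higher value means more JC-1 retained so stronger ABCB1 efflux block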
# ABCG2 block: inhibitors of human ABCG2 transporter, ABCB1 counter-screen; Q9UNQ0; IgMXP3 cells, JC-1 efflux, flow cytometry; inhibition, % at 6.6 µM; 0.1% of 190,000 active; AID 1325;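 active = inhibition above 80%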;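 note: 0% = DMSO and 100% = nicardipine control wells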
#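 Measure – % inhibition of efflux relative to nicardipine and DMSO · Test system – ABCG2 IgMXP3 and barcoded ABCB1 CCRF-Adr cell mix · Control set – nicardipine as high control, DMSO as low control · Compound – one concentration, 6.6 µM final · Signal – flow cytometry of retained JC-1 fluorescence · Timing – 10 min exposure at 25 °C with rotation, no wash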
# MEKK2 WT-MEK5: raises or lowers MEK5 binding to wildtype human MEKK2 PB1 domain | binding response (% of control), % at 10 µM | Q9Y2U5 | bead flow cytometry, Alexa488-MEK5 binding to MEKK2 WT; actives lie on both sides | 1.1% of 290,000 active; in the data active = binding response below about 67% or above about 130%
# MEKK3 PB1 HTS: MEKK3-MEK5 PB1 interaction, increase or decrease. binding response (% of control), % at 10 µM. bead-based flow cytometry, Alexa488-MEK5 binding to MEKK3; actives lie on both sides; 0 = blocked by unlabeled MEK5, 100 = vehicle. 1.4% of 290,000 active. Q99759;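 active = binding response more than 3 SD above or below the average of its plate-row segment, actives on both sides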;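 note: Alexa488 bead fluorescence after subtracting the streptavidin-only scavenger bead signal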
# MEKK2wt confirm: raises or lowers MEK5 binding to wildtype human MEKK2, retest. shares compounds with MEKK3 PB1 HTS. bead flow cytometry, Alexa488-MEK5 binding to MEKK2 WT; actives lie on both sides. binding response (% of control), % at 10 µM. 2.4% of 5,900 active. AID 1892; in the data active = binding response below about 16% or above about 210%; inactive = in between
# MEKK2mut confirm: signal of MEK5 binding to mutant human MEKK2, retest; shares compounds with MEKK3 PB1 HTS; bead flow cytometry, Alexa488-MEK5 binding to MEKK2 mutant; percent response, % at 10 µM; 2% of 5,900 active; in the data active = percent response mostly above about 71%, no sharp cut-off; inactive = mostly below about 38%;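 note: higher means compound restores mutant binding toward wildtype level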
# MEKK3-MEK5 inh: confirmation of inhibitors of MEK5 binding to human MEKK3; shares compounds with MEKK3 PB1 HTS; bead flow cytometry, Alexa488-MEK5 binding to MEKK3; stronger effect = lower value; binding response (% of control), % at 10 µM; 1.8% of 5,900 active;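 active = binding response below 72% of control, or above a set upper limit, though filed actives all read lower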;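 note: 100% = DMSO only wells and 0% = binding blocked by excess unlabeled MEK5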
# The depositor's hits bear a star; / = no result given; [ ] = another dose, or the depositor's remark. In the library only some 3.5% were active in any assay of this set; here they are far more common.
SMILES,MEKK2 mut-MEK5,WT yeast gro inh,ABCB1 block,ABCG2 block,MEKK2 WT-MEK5,MEKK3 PB1 HTS,MEKK2wt confirm,MEKK2mut confirm,MEKK3-MEK5 inh
N=c1n(CCN2CCCCC2)c2ccccc2n1CC(=O)c1ccc(Cl)c(Cl)c1,28.0,/,/,/,173.0*,102.0,166.0,30.0,106.0
CCOC(=O)c1ccc(N/C=C\C(=O)c2cccc(OC)c2)cc1,1.0,7.8,0.4,8.6,114.0,201.0*,107.0,6.0,103.0
c1ccc(Nc2nc(NCC3CCCO3)c3ccccc3n2)cc1 (stereo not drawn),2.0,32.2,1.2,4.9,114.0,104.0,/,/,/
COc1ccc(CNS(=O)(=O)c2ccc3c(c2)NC(=O)C(C)S3)cc1 (stereo not drawn),-5.0,/,/,/,93.0,95.0,/,/,/
COc1ccc(NC(=O)c2ccc([N+](=O)[O-])o2)cc1,4.0,/,/,/,103.0,105.0,/,/,/
CCCc1ccc2oc(C(=O)N(C)CCn3ccnc3C)c(C)c2c1,24.0*,/,/,/,117.0,113.0,104.0,-2.0,102.0
CCOC(=O)/C(C#N)=C1/C=C(C)NC(c2ccccc2O)=N1,2.0,-12.4,0.3,3.5,102.0,101.0,/,/,/
Cc1ccc(CNc2ccc3nnc(-c4ccccc4)n3n2)cc1,-3.0,1.5,1.1,15.4,102.0,108.0,/,/,/
COc1ccc(N(CC(=O)NCC2CCCO2)S(=O)(=O)c2ccccc2)cc1OC (stereo not drawn),0.0,/,/,/,96.0,99.0,/,/,/
Cc1cc(C)nc(N2CCCC(C(=O)Nc3ccc4nc(C)c(C)nc4c3)C2)n1 (stereo not drawn),10.0,12.1,2.5,6.1,112.0,113.0,/,/,/
COc1cc(/C=N/NC(=S)Nc2cccc(C(=O)O)c2)ccc1O,2.0,-2.5,0.0,0.0,111.0,143.0*,102.0,9.0,102.0
Cc1cc(NC(=O)CCN2CCN(C/C=C/c3ccccc3)CC2)ccc1Br,18.0,/,/,/,149.0*,112.0,152.0,20.0,109.0
Cc1ccc(CSc2nnc(C)c(=O)n2N)cc1,-1.0,10.5,0.1,-8.0,101.0,131.0*,102.0,2.0,100.0
CC1(c2ccccc2)CC(C)(C)N2C(=O)/C(=C3\SC(=S)NC3=O)c3cccc1c32 (stereo not drawn),-1.0,61.1*,-1.2,-6.7,96.0,147.0*,95.0,-3.0,95.0
Cc1cc2cc(CNC(=O)Nc3ccccc3)ccc2n1C,4.0,-16.8,-0.2,3.9,-4.0*[inhibitor],87.0,92.0,3.0,95.0
COc1cc(CNC(C)c2ccccc2)cc(Br)c1OCc1ccccc1 (stereo not drawn),17.0,/,/,/,192.0*,112.0,164.0,31.0,105.0
CC(NC(=O)NC1CCCCC1)C(c1cccs1)N1CCN(Cc2ccccc2)CC1 (stereo not drawn),-3.0,2.8,10.3,1.1,99.0,99.0,/,/,/
Fc1ccc(NC(=S)NCc2cccnc2)cc1,-14.0,-6.5,0.3,-0.1,56.0,47.0*[inhibitor],103.0,-3.0,102.0
Cc1ccsc1/C=N\NC(=O)c1n[nH]c2c1CCC2,8.0,-16.6,0.3,43.1,104.0,95.0,/,/,/
COc1ccc2ccccc2c1/C=N/O,6.0,-16.8,0.9,2.1,121.0,133.0*,98.0,1.0,101.0
Cc1nn(Cc2ccccc2Cl)c(C)c1NC(=O)CSc1n[nH]c(C)c1[N+](=O)[O-],16.0,4.4,0.8,22.7,112.0,102.0,/,/,/
Cc1cc(C)c2sc(N(CCCN(C)C)C(=O)c3ccc(Br)s3)nc2c1,28.0,94.3*,1.0,0.9,189.0*,114.0,204.0,54.0,111.0
O=C(CCSCc1ccc(Cl)cc1)NCCc1ccccc1,0.0,18.1,0.1,2.8,102.0,142.0*,96.0,-6.0,101.0
Cc1cccc(NC(=S)N(Cc2ccc(Br)cc2)Cc2ccc(C(=O)O)cc2)c1,-3.0,0.1,-0.5,0.1,94.0,103.0,/,/,/
O=C(Nc1cccc(-c2csc(Nc3ccc(Cl)cc3)n2)c1)c1cccc(C(F)(F)F)c1,9.0,/,/,/,96.0,123.0*,117.0,0.0,106.0
SMILES,MEKK2 mut-MEK5,WT yeast gro inh,ABCB1 block,ABCG2 block,MEKK2 WT-MEK5,MEKK3 PB1 HTS,MEKK2wt confirm,MEKK2mut confirm,MEKK3-MEK5 inh
Cc1ccccc1NC(=S)N(Cc1ccccc1)Cc1cccnc1,3.0,-11.9,3.3,9.3,103.0,103.0,/,/,/
CC(=O)c1cccc(OCc2cc(C(=O)N3C[C@@H](C)O[C@@H](C)C3)no2)c1,5.0,/,/,/,107.0,99.0,/,/,/
CC(C)Cn1cnc2c(c(-c3ccccc3)c(-c3ccccc3)n2Cc2ccco2)c1=N,16.0,42.7,2.3,2.0,134.0*,115.0,126.0,27.0,100.0
CC1CCCCC1NC(=O)COC(=O)CNC(=O)c1cccc(F)c1 (stereo not drawn),-9.0,-17.4,0.0,5.2,83.0,72.0,/,/,/
Cn1c(=O)c2c(nc(N3CCN(Cc4ccccc4)CC3)n2CCSc2ncccn2)n(C)c1=O,/,14.7,/,/,/,/,/,/,/
Cn1c(O)c(N=NC(=O)c2cc(-c3cccs3)nc3ccccc23)c2ccccc21,1.0,-3.6,1.3,3.2,100.0,130.0*,99.0,0.0,105.0
CC(=O)c1ccc(S(=O)(=O)N2CCCCC2C(=O)O)cc1 (stereo not drawn),-7.0,-17.7,0.0,0.0,90.0,89.0,/,/,/
COc1ccccc1N1CC(C(=O)Nc2nnc(SCc3ccccn3)s2)CC1=O (stereo not drawn),9.0,-4.5,0.2,0.1,109.0,99.0,/,/,/
CCc1ccc(-c2nc(CN3CCC(C(=O)NCc4ccccc4OC)CC3)c(C)o2)cc1,16.0,22.5,1.0,2.3,156.0*,104.0,114.0,3.0,104.0
CN(C)CCCN(C(=O)c1ccc(S(=O)(=O)N2CCCCCC2)cc1)c1nc2ccc(F)cc2s1,21.0,/,/,/,158.0*,110.0,154.0,37.0,105.0
O=C(CSc1nc2c(c(=O)n1-c1ccc(Cl)cc1)SCC2)NCc1ccco1,/,4.5,0.1,4.8,/,/,/,/,/
COc1ccc(/C=N/NC(=S)Nc2cccc(C(=O)O)c2)cc1,-2.0,10.1,-0.4,-0.5,104.0,105.0,/,/,/
COc1ccc(Nc2nc(C)c3ccccc3n2)cc1,16.0,1.1,0.2,1.0,140.0*,117.0,105.0,-1.0,103.0
